This note sets out measurements from ChEMBL document CHEMBL3792272, “Discovery of Potent and Orally Active Lipoprotein-Associated Phospholipase A2 (Lp-PLA2) Inhibitors as a Potential Therapy for Diabetic Macular Edema” (J Med Chem, 2016).

Common to all, as to type: ADME, organism-based
Data set [1] is described as follows: AUC (0 to 24 hrs) in Sprague-Dawley rat at 10 mg/kg, iv after 5 mins to 24 hrs by LC-MS/MS analysis. More on the design: time < 24 hr, dose 10 mg/kg, route intravenous. The following applies: in vivo. The method in brief: (§1)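 Male SD rats, n=5 per group, single iv bolus: 5 mg/kg in 5% DMSO/5% Tween-80 in saline, or 10 mg/kg tartrate salt in water. Plasma sampled predose and at 5, 15, 30 min and 1, 3, 5, 7, 24 h. Drug measured by LC-MS. Parameters by noncompartmental analysis of mean concentrations.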

The nature of data set [2]: Volume of distribution at steady state in Sprague-Dawley rat at 10 mg/kg, iv after 5 mins to 24 hrs by LC-MS/MS analysis. The following applies: in vivo, read-out: Vdss. The method in brief: as §1
Data set [3] in a line: AUC (0 to 24 hrs) in Sprague-Dawley rat at 50 mg/kg, po after 0.5 to 24 hrs by LC-MS/MS analysis. The note with it: in vivo. The arrangement: time < 24 hr, dose 50 mg/kg, route oral.
The nature of data set [4]: Cmax in Sprague-Dawley rat at 50 mg/kg, po after 0.5 to 24 hrs by LC-MS/MS analysis. More on the design: dose 50 mg/kg, route oral. The note with it: in vivo.
Data set [5] can be described thus: Tmax in Sprague-Dawley rat at 50 mg/kg, po after 0.5 to 24 hrs by LC-MS/MS analysis. The following applies: in vivo.

As to `CCN(CC)CCN(Cc1ccc(-c2ccc(C(F)(F)F)cc2)cc1)C(=O)Cn1c(SCc2ccc(F)cc2)nc(=O)c2c1CCC2` [DARAPLADIB], the AUC(0-t) – broadly, the area under the concentration-time curve up to a stated or last time point – at 24 h is 1200 ng·h/mL in data set [1] and 1300 ng·h/mL in data set [3]. Besides, the Vd in data set [2] was 34.4 L/kg. Besides, the highest level in data set [4] (Cmax) was 115 ng/mL. In addition, the Tmax (in general, the time from dosing to the highest level) in data set [5] stood at 4.2 h.
